Measurements from ChEMBL document CHEMBL4190254, “Synthesis of sulfamoylbenzamide derivatives as HBV capsid assembly effector” (Eur J Med Chem, 2017).
Each block holds one compound with its values, some of them ahead of it. Activity calls are given as the source filed them. No cut-off for these calls is given here.

Experiments:
Vero = assay: Cytotoxicity against African green monkey Vero cells by CellTiter 96 non-radioactive cell proliferation colorimetric assay; format: cell-based; settings: chlorocebus sabaeus, vero
Method in brief: (§1)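 A CellTiter 96 colorimetric cell proliferation read-out was used in primary human PBM cells, CEM, Vero and HepG2 cells. CC50 is the concentration that inhibits cell growth by 50%.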

HepG2 = assay: Cytotoxicity against human HepG2 cells by CellTiter 96 non-radioactive cell proliferation colorimetric assay; format: cell-based; method in brief: as §1
Hepatitis B virus [1] = assay: Antiviral activity against HBV infected in human HepAD38 cells assessed as reduction in viral replication by RT-PCR method; format: functional, organism-based
Method in brief: (§2)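 HBV DNA replication in HepAD38 cells was quantified by RT-PCR following an earlier published method, with data relative to the untreated control. EC50 (50% inhibition of HBV DNA replication) was derived by linear regression. Values are the mean ± SD of two or three replicates from 2 independent experiments.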

CCRF-CEM = assay: Cytotoxicity against human CEM cells by CellTiter 96 non-radioactive cell proliferation colorimetric assay; format: cell-based; settings: ccrf-cem; method in brief: as §1
PBMC = assay: Cytotoxicity against human PBMC by CellTiter 96 non-radioactive cell proliferation colorimetric assay; format: cell-based; method in brief: as §1
Hepatitis B virus [2] = assay: Inhibition of HBV capsid cp149 assembly expressed in Escherichia coli BL21 at 20 uM preincubated for 1 hr followed by NaCl stimulation measured after overnight incubation by uranyl acetate staining based electron microscopic method
Method in brief: (§3)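 Untagged HBV core residues 1–149 expressed in E. coli BL21 (1 mM IPTG, 16 °C overnight), purified as capsids, dissociated to dimers with 4 M urea in carbonate buffer pH 9.5; >95% pure. Dimers preincubated 1 hr with compound (20 μM), then capsid buffer added (final NaCl 300 mM, Cp149 monomer 10 μM); held 4 °C overnight; uranyl acetate negative-stain EM, single-blind.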

[3] = target: Core antigen (Hepatitis B virus) (UniProt Q03732); assay: Inhibition of capsid in HBV infected in human HepAD38 cells assessed as reduction in cccDNA formation by measuring reduction in HBe antigen secretion at 3 to 4 uM after 14 days by ELISA relative to control; format: cell-based
Method in brief: (§4)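 HepAD38 cells, collagen-coated wells, DMEM/F12 with 10% heat-inactivated FBS. Tetracycline withdrawn 7 days to allow DNA synthesis and cccDNA formation; at day 7 tetracycline (0.3 μg/ml) plus compound re-added. Compound at 10 μM or 0.001–10 μM, medium and compound replenished every 5 days. Day-14 supernatant HBeAg by ELISA; EC50 by linear regression.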

Hepatitis B virus [4] = assay: Antiviral activity against HBV infected in human HepAD38 cells assessed as reduction in intracellular viral DNA level by RT-PCR method; format: functional, organism-based; method in brief: as §2
Hepatitis B virus [5] = assay: Antiviral activity against HBV infected in human HepAD38 cells assessed as reduction in extracellular viral DNA level by RT-PCR method; format: functional, organism-based; method in brief: as §2
Hepatitis B virus [6] = assay: Inhibition of HBV capsid cp149 assembly expressed in Escherichia coli BL21 assessed as spherical capsid aggregation in to clusters at 20 uM preincubated for 1 hr followed by NaCl stimulation measured after overnight incubation by uranyl acetate staining based electron microscopic method; method in brief: as §3
[7] = target: Core antigen (Hepatitis B virus) (UniProt Q03732); assay: (§5) Inhibition of capsid in HBV infected in human HepAD38 cells assessed as reduction in tetracycline-induced cccDNA formation by measuring reduction in HBe antigen secretion after 14 days by ELISA; format: cell-based; method in brief: as §4
Core antigen = Core antigen (Hepatitis B virus, UniProt Q03732); assay: as §5; format: cell-based; method in brief: as §4
Hepatitis B virus [8] = assay: Antiviral activity against HBV infected in human HepAD38 cells assessed as reduction in intracellular viral DNA level at 10 uM by RT-PCR method relative to control; format: functional; set-up: scale not given: the % may be the effect or the level left
Method in brief: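 HepAD38 cells; intracellular HBV DNA quantified by RT-PCR, expressed relative to untreated control; single-point inhibition given as percent at 10 μM, mean ± SD of two or three replicates from 2 independent experiments.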

Hepatitis B virus [9] = assay: Antiviral activity against HBV infected in human HepAD38 cells assessed as inhibition of viral replication at 10 uM by RT-PCR method relative to control; format: functional
Method in brief: (§6)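 HBV DNA replication in HepAD38 cells was quantified by RT-PCR following an earlier published method. Each compound was tested at a single 10 μM concentration. Results are % inhibition ± SD relative to the untreated control.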

Hepatitis B virus [10] = assay: Antiviral activity against HBV infected in human HepAD38 cells assessed as reduction in extracellular viral DNA level at 10 uM by RT-PCR method relative to control; format: functional; set-up: scale not given: the % may be the effect or the level left; method in brief: as §6
[11] = target: Core antigen (Hepatitis B virus) (UniProt Q03732); assay: Inhibition of capsid in HBV infected in human HepAD38 cells assessed as reduction in cccDNA formation by measuring reduction in HBe antigen secretion at 10 uM after 14 days by ELISA relative to control; format: cell-based; method in brief: as §4

Sequence of Core antigen (Hepatitis B virus) (Q03732 as listed by the source): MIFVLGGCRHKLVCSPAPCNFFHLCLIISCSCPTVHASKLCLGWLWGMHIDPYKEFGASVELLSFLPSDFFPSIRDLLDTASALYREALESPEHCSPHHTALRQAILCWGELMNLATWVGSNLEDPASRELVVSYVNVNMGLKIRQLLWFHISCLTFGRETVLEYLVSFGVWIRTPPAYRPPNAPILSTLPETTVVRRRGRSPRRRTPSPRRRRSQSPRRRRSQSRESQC
Sequence of Core antigen (Q03732 whole entry): as the sequence (Q03732 as listed by the source) above

EC50 (Hepatitis B virus [1]): > 10 µM
SMILES: O=C(Nc1ccc(F)c(F)c1)c1cc(S(=O)(=O)NS(=O)(=O)c2ccc(F)c(F)c2)ccc1F
CC50 (Vero): > 100 µM
CC50 (HepG2): > 100 µM
CC50 (CCRF-CEM): > 100 µM
CC50 (PBMC): > 100 µM

EC50 (Hepatitis B virus [1]): > 10 µM
SMILES: CS(=O)(=O)NS(=O)(=O)c1ccc(F)c(C(=O)Nc2ccc(F)c(F)c2)c1
CC50 (Vero): > 100 µM
CC50 (HepG2): > 100 µM
CC50 (CCRF-CEM): > 100 µM
CC50 (PBMC): > 100 µM

EC50 (Hepatitis B virus [1]): > 10 µM
SMILES: O=C(Nc1ccc(F)c(F)c1)c1cc(S(=O)(=O)N2CCCC2=O)ccc1F
CC50 (Vero): 39.6 µM
CC50 (HepG2): > 100 µM
CC50 (CCRF-CEM): 37.8 µM
CC50 (PBMC): > 100 µM

SMILES: CC(C)(NC(=O)c1cccc(S(=O)(=O)NC2CCCC2)c1)c1ccc(F)c(F)c1
CC50 (Vero): 84.3 µM
CC50 (HepG2): > 100 µM
EC50 (Hepatitis B virus [1]): > 10 µM
CC50 (CCRF-CEM): 64 µM
inhibition (Hepatitis B virus [2]): inactive
CC50 (PBMC): > 100 µM

EC50 (Hepatitis B virus [1]): 6.8 µM
EC90 (Hepatitis B virus [1]): 9.6 µM
SMILES: CC(C)(NS(=O)(=O)c1ccc(F)c(C(=O)Nc2ccc(F)c(F)c2)c1)c1ccccc1
CC50 (Vero): 39.4 µM
CC50 (HepG2): 88.2 µM
CC50 (CCRF-CEM): 3.8 µM
CC50 (PBMC): > 100 µM

EC50 (Hepatitis B virus [1]): > 10 µM
SMILES: CN(C)S(=O)(=O)NS(=O)(=O)c1ccc(F)c(C(=O)Nc2ccc(F)c(F)c2)c1
CC50 (Vero): > 100 µM
CC50 (HepG2): > 100 µM
CC50 (CCRF-CEM): > 100 µM
CC50 (PBMC): > 100 µM

EC50 (Hepatitis B virus [1]): > 10 µM
SMILES: CCOC(=O)[C@H](CC(C)C)NS(=O)(=O)c1ccc(F)c(C(=O)Nc2ccc(F)c(F)c2)c1
CC50 (Vero): 39.1 µM
CC50 (HepG2): > 100 µM
CC50 (CCRF-CEM): 10.8 µM
CC50 (PBMC): 58.1 µM

SMILES: O=C(Nc1ccc(F)c(F)c1)c1cc(S(=O)(=O)N2CC(F)(F)C2)ccc1F
inhibition [3]: 90%
CC50 (Vero): 14.7 µM
CC50 (HepG2): 27 µM
EC50 (Hepatitis B virus [4]): 0.9 µM
EC90 (Hepatitis B virus [4]): 9.7 µM
EC50 (Hepatitis B virus [1]): 1.2 µM
EC90 (Hepatitis B virus [1]): 6.3 µM
CC50 (CCRF-CEM): 3.7 µM
EC50 (Hepatitis B virus [5]): 1.2 µM
EC90 (Hepatitis B virus [5]): 6.3 µM
inhibition (Hepatitis B virus [6]): Active
EC90 [7]: 3.2 µM
EC50 (Core antigen): 1 µM
CC50 (PBMC): 69.1 µM

EC50 (Hepatitis B virus [1]): 4.6 µM
EC90 (Hepatitis B virus [1]): 10 µM
SMILES: O=C(Nc1ccc(F)c(F)c1)c1cc(S(=O)(=O)N2CCC3CCCCC32)ccc1F (stereo not given)
CC50 (Vero): 30.7 µM
CC50 (HepG2): > 100 µM
CC50 (CCRF-CEM): 22.9 µM
CC50 (PBMC): > 100 µM

EC50 (Hepatitis B virus [1]): > 10 µM
SMILES: O=C1c2cc(S(=O)(=O)NC3CCCC3)ccc2CCCN1c1ccc(F)c(F)c1
CC50 (Vero): > 100 µM
CC50 (HepG2): > 100 µM
CC50 (CCRF-CEM): 50.6 µM
CC50 (PBMC): > 100 µM

SMILES: CCOC(=O)C1=C(CN2CCOCC2)NC(c2nccs2)=NC1c1ccc(F)cc1Br (stereo not given)
Activity (Hepatitis B virus [8]): 82%
EC50 (Hepatitis B virus [4]): < 0.01 µM
EC90 (Hepatitis B virus [4]): 0.05 µM
EC50 (Hepatitis B virus [5]): 0.2 µM
EC90 (Hepatitis B virus [5]): 1 µM
EC90 [7]: 1.9 µM

EC50 (Hepatitis B virus [1]): 7.7 µM
EC90 (Hepatitis B virus [1]): ≥ 10 µM
SMILES: CN(C1CCCC1)S(=O)(=O)c1ccc(F)c(C(=O)Nc2ccc(F)c(F)c2)c1
CC50 (Vero): 18.3 µM
CC50 (HepG2): 48.6 µM
CC50 (CCRF-CEM): 14.5 µM
CC50 (PBMC): 25.8 µM
inhibition at 10 µM (Hepatitis B virus [9]): 87%

SMILES: O=C(Nc1ccc(F)c(F)c1)c1cc(NS(=O)(=O)C2CCCCC2)ccc1F
Activity (Hepatitis B virus [8]): 63%
CC50 (Vero): 6.4 µM
CC50 (HepG2): 80.4 µM
EC50 (Hepatitis B virus [4]): < 0.1 µM
EC90 (Hepatitis B virus [4]): 7.9 µM
EC50 (Hepatitis B virus [1]): 3.7 µM
EC90 (Hepatitis B virus [1]): ≥ 10 µM
CC50 (CCRF-CEM): 74.5 µM
Activity (Hepatitis B virus [10]): 86%
EC50 (Hepatitis B virus [5]): 3.7 µM
EC90 (Hepatitis B virus [5]): ≥ 10 µM
EC90 [7]: > 10 µM
EC50 (Core antigen): 9.7 µM
inhibition [11]: 67%
CC50 (PBMC): > 100 µM

EC50 (Hepatitis B virus [1]): 2.7 µM
EC90 (Hepatitis B virus [1]): > 10 µM
SMILES: O=C(Nc1ccc(F)c(F)c1)c1cc(S(=O)(=O)NOC2CCCC2)ccc1F
CC50 (Vero): 5.8 µM
CC50 (HepG2): 26.4 µM
CC50 (CCRF-CEM): 6.4 µM
CC50 (PBMC): 13 µM
inhibition at 10 µM (Hepatitis B virus [9]): 82%

SMILES: O=C(Nc1ccc(F)c(F)c1)c1cc(NS(=O)(=O)C2CCCC2)ccc1F
CC50 (Vero): 29.1 µM
CC50 (HepG2): > 100 µM
EC50 (Hepatitis B virus [4]): 0.3 µM
EC90 (Hepatitis B virus [4]): 3.6 µM
EC50 (Hepatitis B virus [1]): 2.1 µM
EC90 (Hepatitis B virus [1]): 9.5 µM
CC50 (CCRF-CEM): 54.2 µM
EC50 (Hepatitis B virus [5]): 2.1 µM
EC90 (Hepatitis B virus [5]): 9.5 µM
EC90 [7]: > 10 µM
EC50 (Core antigen): 6 µM
inhibition [11]: 66%
CC50 (PBMC): > 100 µM
